Reference: ChEMBL document CHEMBL5113556, “Benzo[d]isoxazole Derivatives as Hypoxia-Inducible Factor (HIF)-1α Inhibitors” (ACS Med Chem Lett, 2022)

Experiments:
[1] = target: Hypoxia-inducible factor 1-alpha (Homo sapiens, UniProt Q16665); test: Inhibition of HIF-1alpha (unknown origin) transcriptional activity expressed in HEK293T cells co-transfected with renilla and HRE-firelfly luciferase incubated for 24 hrs by dual luciferase reporter gene assay; type: cell-based
Outline: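 HEK293T cells were transfected for 24 h with HIF-1α (P2A), Renilla and HRE-firefly luciferase constructs, then exposed to test compounds for a further 24 h. The firefly signal (luciferin substrate) gave HIF-1 inhibition, normalized to the Renilla signal (coelenterazine substrate). Transcriptional activity was calculated by a formula given in the Supporting Information.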

HEK-293T [2] = test: Cytotoxicity against HEK293T cells at 50 uM; type: toxicity, cell-based; conditions: human
Outline: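 Cytotoxicity was read from the Renilla signal of the dual-luciferase reporter run in HEK293T cells (24 h transfection, then 24 h compound exposure) at concentrations up to 50 μM.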

HEK-293T [3] = test: Downregulation of PDK1 mRNA expression in HEK293T cells measured after 24 hrs under hypoxia condition by RT-PCR analysis; conditions: Homo sapiens, dose 0.01-50 µM, DDE = dose-dependent effect
[4] = Downregulation of VEGF protein expression in HEK293T cells at 50 uM measured after 24 hrs under […] condition by Western blot analysis relative to control; type: functional, Homo sapiens, HEK-293T
HEK-293T [5] = test: Downregulation of VEGF mRNA expression in HEK293T cells measured after 24 hrs under hypoxia condition by RT-PCR analysis; conditions: Homo sapiens, dose 0.01-50 µM, DDE = dose-dependent effect

Hypoxia-inducible factor 1-alpha, sequence (Q16665 whole entry): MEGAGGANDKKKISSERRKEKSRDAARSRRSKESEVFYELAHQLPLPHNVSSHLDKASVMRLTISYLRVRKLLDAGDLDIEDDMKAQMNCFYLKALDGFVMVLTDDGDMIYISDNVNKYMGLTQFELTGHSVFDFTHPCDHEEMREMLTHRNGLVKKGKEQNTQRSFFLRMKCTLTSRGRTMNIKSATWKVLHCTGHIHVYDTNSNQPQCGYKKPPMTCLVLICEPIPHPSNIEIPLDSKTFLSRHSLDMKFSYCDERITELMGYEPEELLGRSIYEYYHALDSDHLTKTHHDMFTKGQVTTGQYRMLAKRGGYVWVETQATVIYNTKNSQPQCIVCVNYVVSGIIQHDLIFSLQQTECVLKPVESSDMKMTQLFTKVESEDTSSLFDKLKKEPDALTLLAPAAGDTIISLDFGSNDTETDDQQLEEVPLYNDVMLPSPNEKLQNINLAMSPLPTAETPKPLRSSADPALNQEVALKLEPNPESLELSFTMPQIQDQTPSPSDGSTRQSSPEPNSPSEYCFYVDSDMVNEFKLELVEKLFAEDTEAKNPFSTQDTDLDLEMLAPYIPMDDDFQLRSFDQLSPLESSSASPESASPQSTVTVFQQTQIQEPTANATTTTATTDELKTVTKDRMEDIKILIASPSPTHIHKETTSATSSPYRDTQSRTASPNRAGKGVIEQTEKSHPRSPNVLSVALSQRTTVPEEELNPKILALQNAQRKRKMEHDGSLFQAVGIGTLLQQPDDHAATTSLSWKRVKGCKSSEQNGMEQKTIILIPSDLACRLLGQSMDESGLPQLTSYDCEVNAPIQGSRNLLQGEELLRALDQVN

Row | SMILES | IC50 [1] | Activity (HEK-293T [2]) | Activity (HEK-293T [3]) | Activity [4] | Activity (HEK-293T [5])
1 | O=C(NCc1ccccc1)c1noc2ccccc12 | – | Non-Toxic | – | – | –
2 | COC(=O)c1ccc(O)c(NC(=O)COc2ccc(C34CC5CC(CC(C5)C3)C4)cc2)c1 | 2600 nM | Non-Toxic | – | – | –
3 | CC(=O)c1cccc(NC(=O)c2noc3ccccc23)c1 | 640 nM | Non-Toxic | – | – | –
4 | O=C(Nc1ccccc1)c1ccon1 | – | Non-Toxic | – | – | –
5 | CCn1c2ccccc2c2cc(NC(=O)c3noc4ccccc34)ccc21 | 810 nM | Non-Toxic | – | – | –
6 | O=C1CCCc2cc(NC(=O)c3noc4ccccc34)ccc21 | 640 nM | Non-Toxic | – | – | –
7 | O=C(Nc1cccc(-c2ccccc2)c1)c1noc2ccccc12 | 1700 nM | Non-Toxic | – | – | –
8 | CN(C)c1ccccc1NC(=O)c1noc2ccccc12 | – | Non-Toxic | – | – | –
9 | O=C(Nc1ccccn1)c1noc2ccccc12 | 940 nM | Non-Toxic | – | – | –
10 | O=C(NC1CCCCC1)c1noc2ccccc12 | 5400 nM | Non-Toxic | – | – | –
11 | O=C(Nc1noc2ccccc12)c1ccccc1 | – | Non-Toxic | – | – | –
12 | O=C(c1noc2ccccc12)N1CCCCC1 | – | Non-Toxic | – | – | –
13 | O=C(Nc1ccccc1Cl)c1noc2ccccc12 | 2300 nM | Non-Toxic | – | – | –
14 | O=C(Nc1ccncc1)c1noc2ccccc12 | 10000 nM | Non-Toxic | – | – | –
15 | COc1ccccc1NC(=O)c1noc2ccccc12 | 5500 nM | Non-Toxic | – | – | –
16 | CN(C)c1cccc(NC(=O)c2noc3ccccc23)c1 | 7400 nM | Non-Toxic | – | – | –

The remaining molecules from weak to strong by IC50 [1], led by results:

Row | IC50 [1] | SMILES | Activity (HEK-293T [2]) | Activity (HEK-293T [3]) | Activity [4] | Activity (HEK-293T [5])
17 | 480 nM | O=C(Nc1cccc([N+](=O)[O-])c1)c1noc2ccccc12 | Non-Toxic | – | – | –
18 | 310 nM | O=C(Nc1ccccc1)c1noc2ccccc12 | Non-Toxic | – | – | –
19 | 250 nM | O=C(Nc1cccc(Cl)c1)c1noc2ccccc12 | Non-Toxic | – | – | –
20 | 200 nM | COC(=O)c1cccc(NC(=O)c2noc3ccccc23)c1 | Non-Toxic | – | – | –
21 | 170 nM | COc1cccc(NC(=O)c2noc3ccccc23)c1 | Non-Toxic | – | – | –
22 | 75 nM | O=C(Nc1ccc2ccccc2c1)c1noc2ccccc12 | Non-Toxic | – | – | –
23 | 42 nM | O=C(Nc1ccc2scnc2c1)c1noc2ccccc12 | Non-Toxic | – | – | –
24 | 41 nM | O=C(Nc1ccc(Cl)cc1)c1noc2ccccc12 | Non-Toxic | – | – | –
25 | 40 nM | COc1ccc(NC(=O)c2noc3ccccc23)cc1 | Non-Toxic | – | – | –
26 | 24 nM | CC(=O)c1ccc(NC(=O)c2noc3ccccc23)cc1 | Non-Toxic | Dde | 20% | Dde
27 | 24 nM | CN(C)c1ccc(NC(=O)c2noc3ccccc23)cc1 | Non-Toxic | Dde | – | Dde
